Assay results taken from ChEMBL document CHEMBL1141165, “Novel 8-substituted dipyridodiazepinone inhibitors with a broad-spectrum of activity against HIV-1 strains resistant to non-nucleoside reverse transcriptase inhibitors” (J Med Chem, 2005).

Tests used:
[1] = molecular target: T1, Human immunodeficiency virus type 1 reverse transcriptase (Human immunodeficiency virus 1, UniProt Q72547, K103N/Y181C); test: Inhibitory activity of compound dissolved in DMSO was determined against HIV-1 (K103N/Y181C) mutant reverse transcriptase (1-2 nM) by using [3H]-dGTP (71 nM) as substrate, 50 mM Tris/HCl buffer, pH 7.8, incubated for 1 hr at 37 degrees C
Procedure, shortened: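 RT at ≈3 nM preincubated 15 min at room temperature with inhibitor, then substrate added. Final mix: 50 mM Tris/HCl pH 7.8, 60 mM NaCl, 2 mM MgCl2, 6 mM DTT, 2 mM GSH, 0.02% Chaps, 3% DMSO, 179 nM poly rC, 18 nM biotin-dG15, 288 nM dGTP, 71 nM 3H-dGTP, 1–2 nM enzyme, inhibitor 10 μM–0.5 nM. Reaction 1 h at 37 °C, quenched with EDTA plus streptavidin SPA beads, CsCl added, scintillation counted.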

[2] = molecular target: T2, Human immunodeficiency virus type 1 reverse transcriptase (Human immunodeficiency virus 1, UniProt Q72547); test: Inhibitory activity of compound dissolved in DMSO was determined against HIV-1 wild type reverse transcriptase (1-2 nM) by using [3H]dGTP (71 nM) as substrate, 50 mM Tris/HCl buffer, pH 7.8, incubated for 1 h at 37 degrees C
Procedure, shortened: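 Wild-type RT preincubated 15 min at room temperature with inhibitor. Final reaction: Tris/HCl 50 mM pH 7.8, NaCl 60 mM, MgCl2 2 mM, DTT 6 mM, GSH 2 mM, Chaps 0.02%, DMSO 3%, poly rC 179 nM, biotin-dG15 18 nM, dGTP 288 nM, 3H-dGTP 71 nM, enzyme 1–2 nM, inhibitor 10 μM–0.5 nM. Run 1 h at 37 °C, EDTA-quenched, read with streptavidin SPA beads.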

[3] = molecular target: T1, Human immunodeficiency virus type 1 reverse transcriptase; test: Effective concentration towards HIV-1 K103N/Y181C mutant reverse transcriptase activity by 50% measured in cellular assay
Procedure, shortened: (§1)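 C8166 T-lymphocytes infected at MOI 0.001 with HIV-1 carrying wild-type or mutant RT, then grown 3 days with serial compound dilutions in RPMI 1640 + 10% FBS, 10 μg/mL gentamycin, 10 μM β-mercaptoethanol (also the diluent). Supernatant pooled from eight replica wells; extracellular p24 measured by HIV-1 p24 antigen kit.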

[4] = Clearance is determined in rat after intravenous administration at 1 mg/kg; assay type: ADME, organism-based; design: dose 1 mg/kg, route intravenous; conditions: in vivo
Procedure, shortened: (§2)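 Intravenous bolus at 1 mg/kg to overnight-fasted male Sprague-Dawley rats, beagle dogs or rhesus monkeys. Vehicle: N,N-dimethylacetamide/0.9% aqueous NaCl (30:70). Animals restrained during sampling. Plasma extracts analysed by HPLC. Parameters derived by noncompartmental analysis.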

C8166 [5] = test: Inhibition of HIV replication in T-lymphocyte cell line C8166 infected with V106A mutant reverse transcriptase upon incubation with the compound for 3 days; assay type: functional, Homo sapiens; procedure, shortened: as §1
C8166 [6] = test: Inhibition of HIV replication in T-lymphocyte cell line C8166 infected with Y188L mutant reverse transcriptase upon incubation with the compound for 3 days; assay type: functional, Homo sapiens; procedure, shortened: as §1
C8166 [7] = test: Inhibition of HIV replication in T-lymphocyte cell line C8166 infected with K103N/L100I mutant reverse transcriptase upon incubation with the compound for 3 days; assay type: functional, Homo sapiens; procedure, shortened: as §1
C8166 [8] = test: Inhibition of HIV replication in T-lymphocyte cell line C8166 infected with K103N/P225H mutant reverse transcriptase upon incubation with the compound for 3 days; assay type: functional, Homo sapiens; procedure, shortened: as §1
C8166 [9] = test: Inhibition of HIV replication in T-lymphocyte cell line C8166 infected with K103N/V108I mutant reverse transcriptase upon incubation with the compound for 3 days; assay type: functional, Homo sapiens; procedure, shortened: as §1
Caco-2 = test: Caco-2 permeability upon incubation at 37 degrees C for 180 minutes; assay type: functional, Homo sapiens
Procedure, shortened: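 Cells grown on 12-well Transwell membranes and exposed to test solution for 180 min at 37 °C. Receiving-side (basolateral, A to B) samples analysed by HPLC. Apparent permeability = (ΔQ/Δt)/(A·C0), where ΔQ/Δt is the transport rate, A the monolayer area and C0 the initial donor concentration.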

Cytochrome P450 3A4 [10] = molecular target: T3, Cytochrome P450 3A4 (Homo sapiens, UniProt P08684); test: Inhibitory concentration (1.5 mM) against human CYP450 3A4 dissolved in acetonitrile/methanol using 7-Benzyloxy-quinoline (BQ) as fluorogenic substrate
[11] = molecular target: T2, Human immunodeficiency virus type 1 reverse transcriptase; test: Effective concentration towards HIV-1 wild type reverse transcriptase activity by 50% measured in cellular assay
Procedure, shortened: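 C8166 T-lymphocytes infected at MOI 0.001 with wild-type HIV-1, then cultured 3 days with serial compound dilutions in RPMI 1640 containing 10% FBS, gentamycin and 10 μM β-mercaptoethanol. Supernatants pooled from eight replicate wells. Extracellular p24 measured by antigen immunoassay.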

Cytochrome P450 1A2 = molecular target: T4, Cytochrome P450 1A2 (Homo sapiens, UniProt P05177); test: Inhibitory concentration (1.5 mM) against human CYP450 1A2 dissolved in acetonitrile/methanol
T4 sequence (P05177 whole entry): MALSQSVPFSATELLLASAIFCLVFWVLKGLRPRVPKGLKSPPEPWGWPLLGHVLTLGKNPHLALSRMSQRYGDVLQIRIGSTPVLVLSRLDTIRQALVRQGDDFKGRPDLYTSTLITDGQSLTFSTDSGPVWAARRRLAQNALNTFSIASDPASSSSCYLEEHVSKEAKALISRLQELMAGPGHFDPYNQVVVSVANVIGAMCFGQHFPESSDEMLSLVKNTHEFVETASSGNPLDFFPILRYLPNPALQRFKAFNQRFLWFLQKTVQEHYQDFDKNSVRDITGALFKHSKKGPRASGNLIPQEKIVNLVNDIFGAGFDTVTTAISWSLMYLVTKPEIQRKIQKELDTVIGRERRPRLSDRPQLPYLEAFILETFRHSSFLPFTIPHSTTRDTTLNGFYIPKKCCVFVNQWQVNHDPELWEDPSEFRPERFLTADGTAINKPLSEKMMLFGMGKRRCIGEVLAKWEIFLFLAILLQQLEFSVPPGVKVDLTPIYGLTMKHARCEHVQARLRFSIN

Cytochrome P450 2D6 = Cytochrome P450 2D6 (Homo sapiens, UniProt P10635); test: Inhibitory concentration (1.5 mM) against human CYP450 2D6 dissolved in acetonitrile/methanol
Cytochrome P450 2C19 = Cytochrome P450 2C19 (Homo sapiens, UniProt P33261); test: Inhibitory concentration (1.5 mM) against human CYP450 2C19 dissolved in acetonitrile/methanol
[12] = Half-life is determined in dog after intravenous administration 1 mg/kg; assay type: ADME, organism-based, Canis lupus familiaris; design: dose 1 mg/kg, route intravenous; conditions: in vivo; procedure, shortened: as §2
[13] = Half-life is determined in rat after intravenous administration at 1 mg/kg; assay type: ADME, organism-based; design: dose 1 mg/kg, route intravenous; conditions: in vivo; procedure, shortened: as §2
[14] = Steady state volume of distribution is determined in dog after intravenous administration 1 mg/kg; assay type: ADME, organism-based, Canis lupus familiaris; design: dose 1 mg/kg, route intravenous; conditions: in vivo, read-out: Vss; procedure, shortened: as §2
[15] = Steady state volume of distribution in rat after intravenous administration 1 mg/kg; assay type: ADME, organism-based; design: dose 1 mg/kg, route intravenous; conditions: in vivo, read-out: Vss; procedure, shortened: as §2
[16] = Clearance is determined in dog after intravenous administration at 1 mg/kg; assay type: ADME, organism-based, Canis lupus familiaris; design: dose 1 mg/kg, route intravenous; conditions: in vivo; procedure, shortened: as §2
[17] = Half-life is determined in monkey after intravenous administration at 1 mg/kg; assay type: ADME, organism-based; design: dose 1 mg/kg, route intravenous; conditions: cercopithecidae, in vivo; procedure, shortened: as §2
[18] = Clearance is determined in monkey after intravenous administration 1 mg/kg; assay type: ADME, organism-based; design: dose 1 mg/kg, route intravenous; conditions: cercopithecidae, in vivo; procedure, shortened: as §2
[19] = Steady state volume of distribution is determined in monkey after intravenous administration at 1 mg/kg; assay type: ADME, organism-based; design: dose 1 mg/kg, route intravenous; conditions: cercopithecidae, in vivo, read-out: Vss; procedure, shortened: as §2
Cytochrome P450 3A4 [20] = molecular target: T3, Cytochrome P450 3A4
Cytochrome P450 2C9 = Cytochrome P450 2C9 (Homo sapiens, UniProt P11712)
in vitro = conditions: male, human, liver microsomes
[21] = Bioavailability is determined in dog after oral administration 5 mg/kg; conditions: in vivo
[22] = Area under curve is determined in dog after oral administration 5 mg/kg; conditions: in vivo
[23] = Bioavailability is determined in rat after oral administration at 5 mg/kg; conditions: in vivo
[24] = Area under curve is determined in rat after oral administration at 5 mg/kg; conditions: in vivo
[25] = Concentration maximum is determined in dog after oral administration 5 mg/kg; conditions: in vivo
[26] = Bioavailability is determined in monkey after oral administration at 5 mg/kg; conditions: cercopithecidae, in vivo
[27] = Area under curve is determined in monkey after oral administration at 5 mg/kg; conditions: cercopithecidae, in vivo
[28] = Concentration maximum is determined in rat after oral administration at 5 mg/kg; conditions: in vivo
[29] = Maximum concentration is determined in monkey after oral administration at 5 mg/kg; conditions: cercopithecidae, in vivo

T3 sequence (P08684 whole entry): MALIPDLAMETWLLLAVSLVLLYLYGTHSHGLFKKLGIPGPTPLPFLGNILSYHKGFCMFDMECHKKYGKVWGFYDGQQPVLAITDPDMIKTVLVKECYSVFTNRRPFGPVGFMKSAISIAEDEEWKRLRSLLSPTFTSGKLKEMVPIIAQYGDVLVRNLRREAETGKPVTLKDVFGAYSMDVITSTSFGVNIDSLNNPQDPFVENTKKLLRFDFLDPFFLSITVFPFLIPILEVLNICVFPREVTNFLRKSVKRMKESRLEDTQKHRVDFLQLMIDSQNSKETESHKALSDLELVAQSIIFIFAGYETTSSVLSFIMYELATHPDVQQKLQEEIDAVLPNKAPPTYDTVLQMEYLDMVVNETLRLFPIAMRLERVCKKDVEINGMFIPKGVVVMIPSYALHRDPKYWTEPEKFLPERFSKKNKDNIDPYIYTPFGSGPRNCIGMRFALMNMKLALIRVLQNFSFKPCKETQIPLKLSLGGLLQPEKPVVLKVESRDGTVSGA
Sequence of Cytochrome P450 2C9 (P11712 whole entry): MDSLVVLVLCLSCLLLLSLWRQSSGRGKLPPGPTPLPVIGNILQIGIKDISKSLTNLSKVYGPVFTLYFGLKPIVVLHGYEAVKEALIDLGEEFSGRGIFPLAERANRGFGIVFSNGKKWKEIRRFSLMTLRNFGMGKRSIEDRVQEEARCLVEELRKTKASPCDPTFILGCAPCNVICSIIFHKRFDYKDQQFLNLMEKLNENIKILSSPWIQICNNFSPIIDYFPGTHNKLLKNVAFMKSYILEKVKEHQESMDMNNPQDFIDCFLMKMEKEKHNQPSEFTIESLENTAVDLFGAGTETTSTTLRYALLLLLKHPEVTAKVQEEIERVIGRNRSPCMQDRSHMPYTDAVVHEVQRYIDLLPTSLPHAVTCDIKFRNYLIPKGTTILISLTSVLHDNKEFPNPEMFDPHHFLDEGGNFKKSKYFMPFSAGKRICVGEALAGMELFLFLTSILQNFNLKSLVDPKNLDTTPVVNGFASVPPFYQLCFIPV
Sequence of Cytochrome P450 2C19 (P33261 whole entry): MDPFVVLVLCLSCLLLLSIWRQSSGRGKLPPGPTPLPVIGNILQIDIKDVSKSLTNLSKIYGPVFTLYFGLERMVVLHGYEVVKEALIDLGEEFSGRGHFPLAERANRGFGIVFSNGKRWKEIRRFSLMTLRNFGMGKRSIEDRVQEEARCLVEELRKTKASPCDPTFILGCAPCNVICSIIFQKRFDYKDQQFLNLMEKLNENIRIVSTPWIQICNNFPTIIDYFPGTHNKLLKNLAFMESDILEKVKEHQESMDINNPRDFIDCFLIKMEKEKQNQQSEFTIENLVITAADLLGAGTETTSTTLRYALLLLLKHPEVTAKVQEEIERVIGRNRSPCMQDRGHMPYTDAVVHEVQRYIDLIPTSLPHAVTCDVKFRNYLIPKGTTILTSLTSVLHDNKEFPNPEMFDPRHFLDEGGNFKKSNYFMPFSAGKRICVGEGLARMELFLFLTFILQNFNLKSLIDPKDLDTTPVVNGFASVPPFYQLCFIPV
Sequence of Cytochrome P450 2D6 (P10635 whole entry): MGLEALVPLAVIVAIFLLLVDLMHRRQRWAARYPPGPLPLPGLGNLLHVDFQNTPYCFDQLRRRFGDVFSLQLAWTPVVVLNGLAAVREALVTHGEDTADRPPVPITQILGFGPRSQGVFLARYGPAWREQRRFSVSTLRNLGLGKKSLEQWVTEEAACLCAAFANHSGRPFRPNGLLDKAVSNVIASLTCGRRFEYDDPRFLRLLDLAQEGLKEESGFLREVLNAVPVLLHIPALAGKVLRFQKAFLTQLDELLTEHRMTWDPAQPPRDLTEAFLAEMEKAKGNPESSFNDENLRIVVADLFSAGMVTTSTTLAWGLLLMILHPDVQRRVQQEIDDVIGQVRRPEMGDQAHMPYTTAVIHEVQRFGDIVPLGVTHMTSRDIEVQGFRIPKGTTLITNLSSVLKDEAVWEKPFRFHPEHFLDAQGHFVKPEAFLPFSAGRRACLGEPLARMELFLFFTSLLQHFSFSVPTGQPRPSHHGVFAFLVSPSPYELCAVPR

## CCN1c2ncc(CCOc3ccc4cc(C(=O)O)ccc4c3)cc2C(=O)N(C)c2cccnc21
[1]
  IC50: 1100 nM
[2]
  IC50: 14 nM

## CCN1c2ncc(CCOc3ccc(C(=O)O)cc3C)cc2C(=O)N(C)c2cccnc21
[3]
  EC50: 15 nM
[1]
  IC50: 221 nM
[4]
  clearance: 7.1 mL/min/kg
C8166 [5]
  Antiviral activity: 36 nM
C8166 [6]
  Antiviral activity: 172 nM
C8166 [7]
  Antiviral activity: 4 nM
C8166 [8]
  Antiviral activity: 5 nM
C8166 [9]
  Antiviral activity: 5 nM
Caco-2
  Caco-2 A-B: 2.75e-05 cm/s
Cytochrome P450 3A4 [10]
  IC50: > 30000 nM
[2]
  IC50: 17 nM
[11]
  EC50: 1.6 nM
Cytochrome P450 1A2
  IC50: > 30000 nM
Cytochrome P450 2D6
  IC50: > 30000 nM
Cytochrome P450 2C19
  IC50: 2000 nM
[12]
  half-life: 5.9 h
[13]
  half-life: 11 h
[14]
  Vd: 2.5 L/kg
[15]
  Vd: 4.6 L/kg
[16]
  clearance: 10 mL/min/kg
[17]
  half-life: 1.3 h
[18]
  clearance: 24 mL/min/kg
[19]
  Vd: 1 L/kg
Cytochrome P450 3A4 [20]
  IC50: 24000 nM
Cytochrome P450 2C9
  IC50: 10000 nM
In vitro
  half-life at 10 µM: 2.23 h
[21]
  bioavailability: 115%
[22]
  AUC: 20 uMh
[23]
  bioavailability: 46%
[24]
  AUC: 12 uMh
[25]
  Cmax: 16 µM
[26]
  bioavailability: 43%
[27]
  AUC: 3.4 uMh
[28]
  Cmax: 6.5 µM
[29]
  Cmax: 1.5 µM

## CCN1c2ncc(CCOc3ccc(CCC(=O)O)cc3C)cc2C(=O)N(C)c2cccnc21
[3]
  EC50: 101 nM
[1]
  IC50: 200 nM
Caco-2
  Caco-2 A-B: 4.69e-05 cm/s
[2]
  IC50: 22 nM
[11]
  EC50: 5.5 nM
In vitro
  half-life at 10 µM: 3.43 h
